Results taken from ChEMBL document CHEMBL3526077, “Prediction of human metabolism of FK3453 by aldehyde oxidase using chimeric mice transplanted with human or rat hepatocytes” (Drug Metab Dispos, 2012).

How the values were obtained:
[1] = Half life in rat at 3 mg/kg, iv; type: ADME, organism-based; parameters: dose 3 mg/kg, route intravenous; settings: in vivo
[2] = Drug excretion in urine of chimeric mouse transplanted with rat hepatocytes at 3 mg/kg, iv as single dose; type: ADME, organism-based, Hepatocyte; parameters: dose 3 mg/kg, route intravenous; settings: read-out: Drug excretion
Summary of the method: (§1)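 After a 3 mg/kg i.v. dose, pooled urine and feces were collected from metabolic cages over 0–24 hr (n=3). Samples were homogenized in 10 volumes of water, mixed with acetonitrile and analysed by UPLC (UV 254 nm) and LC/MS/MS. Excretion expressed as % of dose.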

[3] = Cmax in human at 10 mg, po; type: ADME, organism-based; parameters: dose 10 mg, route oral; settings: in vivo
[4] = Plasma protein binding in rat by equilibrium dialysis method; type: ADME, cell-free; settings: read-out: PPB (converted)
[5] = AUC in rat at 3.2 mg/kg, po; type: ADME, organism-based; parameters: dose 3.2 mg/kg, route oral; settings: plasma
[6] = Half life in chimeric mouse transplanted with rat hepatocytes at 3 mg/kg, iv; type: ADME, organism-based, Hepatocyte; parameters: dose 3 mg/kg, route intravenous
Summary of the method: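 Single 3 mg/kg intravenous dose in 10% DMSO, 10% PEG400 with equimolar HCl in saline to h-PXB or r-PXB mice (n=3~4). Orbital-vein plasma collected over 0–6 hr and measured by LC/MS/MS. Non-compartmental analysis; AUC by trapezoidal rule extrapolated to infinity; CLt = Dose/AUCiv.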

[7] = Intrinsic clearance in hepatocytes isolated from chimeric mouse transplanted with human hepatocytes assessed as per million cells at 10 uM after 2 hrs by LC/MS/MS analysis; type: ADME, cell-based, Hepatocyte; settings: read-out: CLH
Summary of the method: (§2)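 Fresh hepatocytes from h-PXB mice (mouse cells removed with 66Z rat IgG and anti-rat IgG magnetic beads) or r-PXB mice, 1×10^6 cells/mL in serum-free Krebs-Henseleit buffer. Incubated with 10 μM compound (0.5% acetonitrile) at 37°C under 5% CO₂/95% O₂ with shaking, sampled 0–2 hr. Quenched with acetonitrile, analysed by LC/MS/MS, n=3. CLint derived from first-order depletion rate constant.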

[8] = Clearance in rat at 3.2 mg/kg, po; type: ADME, organism-based; parameters: dose 3.2 mg/kg, route oral; settings: in vivo
[9] = Intrinsic clearance in hepatocytes isolated from chimeric mouse transplanted with rat hepatocytes assessed as per million cells at 10 uM after 2 hrs by LC/MS/MS analysis; type: ADME, cell-based, Hepatocyte; settings: read-out: CLH; summary of the method: as §2
aldehyde oxidase = target: T1, aldehyde oxidase (Homo sapiens, UniProt Q06278); experiment: Activity of aldehyde oxidase in hepatocytes isolated from chimeric mouse transplanted with human hepatocytes assessed as enzyme-mediated drug metabolism measured as compound remaining at 10 uM after 2 hrs by LC/MS/MS analysis; type: ADME, cell-based, Hepatocyte; settings: read-out: Stability; summary of the method: as §2
T1 sequence (Q06278 whole entry): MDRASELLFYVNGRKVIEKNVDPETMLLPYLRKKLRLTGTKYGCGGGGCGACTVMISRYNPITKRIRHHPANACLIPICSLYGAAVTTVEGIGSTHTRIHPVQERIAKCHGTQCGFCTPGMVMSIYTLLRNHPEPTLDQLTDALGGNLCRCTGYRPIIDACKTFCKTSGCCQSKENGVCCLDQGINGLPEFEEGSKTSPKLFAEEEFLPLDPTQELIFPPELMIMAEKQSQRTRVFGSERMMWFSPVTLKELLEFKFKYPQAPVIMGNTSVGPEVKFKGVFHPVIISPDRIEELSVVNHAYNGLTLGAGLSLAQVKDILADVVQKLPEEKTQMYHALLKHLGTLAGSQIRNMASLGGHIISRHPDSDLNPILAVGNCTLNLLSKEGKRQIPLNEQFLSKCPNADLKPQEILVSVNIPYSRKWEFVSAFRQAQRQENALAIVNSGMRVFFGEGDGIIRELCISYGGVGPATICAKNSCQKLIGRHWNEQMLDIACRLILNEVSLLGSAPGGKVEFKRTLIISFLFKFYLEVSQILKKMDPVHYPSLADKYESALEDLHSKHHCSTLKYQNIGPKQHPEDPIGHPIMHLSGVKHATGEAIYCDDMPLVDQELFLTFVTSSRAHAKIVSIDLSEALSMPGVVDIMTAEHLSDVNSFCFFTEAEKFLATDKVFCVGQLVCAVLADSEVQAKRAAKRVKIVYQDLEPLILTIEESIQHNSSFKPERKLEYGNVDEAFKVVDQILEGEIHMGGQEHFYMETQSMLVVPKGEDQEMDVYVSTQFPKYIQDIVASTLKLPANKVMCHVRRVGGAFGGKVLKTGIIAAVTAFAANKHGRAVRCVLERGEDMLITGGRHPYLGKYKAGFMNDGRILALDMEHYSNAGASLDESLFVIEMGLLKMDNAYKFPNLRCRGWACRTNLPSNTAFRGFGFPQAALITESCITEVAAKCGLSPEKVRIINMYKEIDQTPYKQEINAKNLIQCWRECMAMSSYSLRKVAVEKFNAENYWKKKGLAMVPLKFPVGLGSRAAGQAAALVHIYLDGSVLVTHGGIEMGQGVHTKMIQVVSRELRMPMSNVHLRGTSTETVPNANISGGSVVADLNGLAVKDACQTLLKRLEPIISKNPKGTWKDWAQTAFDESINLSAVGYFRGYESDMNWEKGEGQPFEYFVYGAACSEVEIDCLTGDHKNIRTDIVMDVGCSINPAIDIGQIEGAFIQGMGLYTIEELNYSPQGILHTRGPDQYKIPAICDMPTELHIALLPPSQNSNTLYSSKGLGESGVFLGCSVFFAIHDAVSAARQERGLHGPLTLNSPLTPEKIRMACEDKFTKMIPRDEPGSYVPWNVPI

[10] = Clearance in human at 10 mg, po; type: ADME, organism-based; settings: in vivo
[11] = Oral bioavailability in rat at 3.2 mg/kg; type: ADME, organism-based; settings: in vivo
[12] = Oral bioavailability in chimeric mouse transplanted with human hepatocytes at 3 mg/kg; type: ADME, organism-based, Hepatocyte
[13] = Plasma protein binding in chimeric mouse transplanted with human hepatocytes by equilibrium dialysis method; type: ADME, cell-free, Hepatocyte; settings: read-out: PPB (converted)
Summary of the method: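 Compound at 1 µg/mL incubated in plasma of h-PXB or r-PXB mice; bound fraction determined by equilibrium dialysis.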

[14] = Total clearance in rat at 3 mg/kg, iv; type: ADME, organism-based; parameters: dose 3 mg/kg, route intravenous; settings: in vivo
[15] = Oral bioavailability in chimeric mouse transplanted with rat hepatocytes at 3 mg/kg; type: ADME, organism-based, Hepatocyte
[16] = Drug excretion in feces of chimeric mouse transplanted with rat hepatocytes at 3 mg/kg, iv as single dose; type: ADME, organism-based, Hepatocyte; parameters: dose 3 mg/kg, route intravenous; settings: read-out: Drug excretion; summary of the method: as §1
Mus musculus = experiment: Drug metabolism in plasma of chimeric mouse transplanted with rat hepatocytes at 3 mg/kg, iv as single dose; type: ADME, organism-based, Hepatocyte; parameters: dose 3 mg/kg, route intravenous
Summary of the method: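 Pooled plasma from h-PXB or r-PXB mice after a 3 mg/kg i.v. dose was mixed with an equal volume of acetonitrile and centrifuged. Metabolites were profiled by C18 UPLC with ammonium formate/acetonitrile gradient, UV 254 nm, and Orbitrap MS/MS. Scored as detected or not detected.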

half-life [1]: 24 min
dose excreted [2]: 0.1%
Cmax [3]: 1.5 ng/mL
fraction unbound [4]: 0.246
AUC [5]: 1.79 µg·h/mL
half-life [6]: 48 min
hepatocyte CLint at 10 µM [7]: 10 µL/min/1e6 cells
CL/F [8]: 1.79 L/h/kg
hepatocyte CLint at 10 µM [9]: 5 µL/min/1e6 cells
remaining at 2 h, 10 µM (aldehyde oxidase): 27.5%
CL/F [10]: 65.2 L/h/kg
bioavailability [11]: 34.6%
bioavailability [12]: 29.4%
fraction unbound [13]: 0.205
clearance [14]: 0.648 L/h/kg
bioavailability [15]: 52.6%
dose excreted [16]: 1.1%
Drug metabolism (Mus musculus): metabolite_detected
SMILES: CC(C)n1nc(-c2cnc(N)nc2-c2ccccc2)ccc1=O
